Assay results as given in ChEMBL document CHEMBL3351507, “11H-Pyrido[3',2':4,5]pyrrolo[3,2-c]cinnoline and pyrido[3',2':4,5]pyrrolo[1,2-c][1,2,3]benzotriazine: two new ring systems with antitumor activity” (2014).
Active and inactive are the calls of the source. The calls are words filed in the database; no cut-off is given here.

Tests used:
MOLT-4 = experiment: Cytotoxicity against human MOLT4 cells assessed as growth inhibition after 72 hrs by MTT assay; type: functional; details: MOLT-4, 72 h
HT-29 = experiment: Cytotoxicity against human HT-29 cells assessed as growth inhibition after 72 hrs by MTT assay; type: functional; details: HT-29, 72 h
SW-620 = experiment: Cytotoxicity against human SW620 cells assessed as growth inhibition after 72 hrs by MTT assay; type: functional; details: SW-620, 72 h
How it was run: (§1)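 NCI 60-cell-line panel screen. Compounds were tested at 5 concentrations in 10-fold dilution (10^-4 to 10^-8 M) across the full panel. GI50 was taken as the molar concentration giving 50% inhibition of net cell growth.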

SF-268 = experiment: Cytotoxicity against human SF268 cells assessed as growth inhibition after 72 hrs by MTT assay; type: functional; details: SF-268, 72 h; how it was run: as §1
SF-539 = experiment: Cytotoxicity against human SF539 cells assessed as growth inhibition after 72 hrs by MTT assay; type: functional; details: SF-539, 72 h; how it was run: as §1
SNB-19 = experiment: Cytotoxicity against human SNB19 cells assessed as growth inhibition after 72 hrs by MTT assay; type: functional; details: SNB-19, 72 h; how it was run: as §1
LOX IMVI = experiment: Cytotoxicity against human LOXIMVI cells assessed as growth inhibition after 72 hrs by MTT assay; type: functional
M14 = experiment: Cytotoxicity against human M14 cells assessed as growth inhibition after 72 hrs by MTT assay; type: functional; details: M14, 72 h
SK-MEL-5 = experiment: Cytotoxicity against human SK-MEL-5 cells assessed as growth inhibition after 72 hrs by MTT assay; type: functional; details: SK-MEL-5, 72 h; how it was run: as §1
[1] = Cytotoxicity against human UACC257 cells assessed as growth inhibition after 72 hrs by MTT assay; type: functional; details: UACC-257, 72 h; how it was run: as §1
[2] = Cytotoxicity against human OVCAR3 cells assessed as growth inhibition after 72 hrs by MTT assay; type: functional; details: OVCAR-3, 72 h; how it was run: as §1
SK-OV-3 = experiment: Cytotoxicity against human SKOV3 cells assessed as growth inhibition after 72 hrs by MTT assay; type: functional; details: SK-OV-3, 72 h; how it was run: as §1
786-0 = experiment: Cytotoxicity against human 786-0 cells assessed as growth inhibition after 72 hrs by MTT assay; type: functional; details: 786-0, 72 h
CAKI-1 = experiment: Cytotoxicity against human Caki1 cells assessed as growth inhibition after 72 hrs by MTT assay; type: functional; details: CAKI-1, 72 h
[3] = Cytotoxicity against human Hs578T cells assessed as growth inhibition after 72 hrs by MTT assay; type: functional; details: Hs-578T
MDA-MB-468 = experiment: Cytotoxicity against human MDA-MB-468 cells assessed as growth inhibition after 72 hrs by MTT assay; type: functional; details: MDA-MB-468, 72 h
A-431 = experiment: Cytotoxicity against human A431 cells assessed as growth inhibition after 72 hrs by MTT assay; type: functional; details: A-431, 72 h
How it was run: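 Cells were grown in medium with 10% heat-inactivated FBS plus penicillin/streptomycin: RPMI-1640 for Jurkat and CEM, DMEM for A-431, HAM's F12 for LoVo. The doxorubicin-resistant LoVo subclone was kept with 0.1 µg/mL doxorubicin. Cells were seeded at 5x10^3 per well and pre-incubated 24 h at 37 °C.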

LoVo = experiment: Resistance index, ratio of GI50 for human LoVo/DX cells to GI50 for human LoVo cells; type: functional
How it was run: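 CEMVbl-100 (vinblastine-selected CEM) was grown in RPMI-1640 with 0.1 µg/mL vinblastine. LoVoDoxo was grown in HAM's F12 with 0.1 µg/mL doxorubicin; parental CEM and LoVo were grown without drug. Media had 10% FBS. 5x10^3 cells were seeded, preincubated 24 h at 37 °C, then exposed 72 h to compound (DMSO <1%). Read-out was MTT; GI50 came from dose-response curves of ≥3 experiments. RI = GI50 resistant / GI50 parental.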

Jurkat [4] = experiment: Cell cycle arrest in human Jurkat cells assessed as accumulation at G1 phase at 0.5 uM after 24 hrs by propidium iodide staining-based flow cytometry (reference value: 62.6%); type: functional
Jurkat [5] = experiment: Cell cycle arrest in human Jurkat cells assessed as accumulation at G2/M phase at 0.5 uM after 24 hrs by propidium iodide staining-based flow cytometry (reference value: 21.9%); type: functional
Jurkat [6] = experiment: Induction of apoptosis in human Jurkat cells assessed as caspase-3 activation at 500 nM after 6 to 24 hrs by plate reader analysis; type: functional, cell-based
How it was run: (§2)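 Jurkat cells were treated with 500 nM compound for 6 h and 24 h, then lysed. Lysates were incubated with pNA-conjugated substrates: Ac-DEVD (caspase-3), Ac-IETD (caspase-8) and LEHD (caspase-9). pNA release was read at 405 nm and normalized to Bradford protein. Results are expressed as fold increase over untreated control.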

Jurkat [7] = experiment: Induction of apoptosis in human Jurkat cells assessed as caspase-8 activation at 500 nM after 6 hrs by plate reader analysis; type: functional, cell-based; how it was run: as §2
[8] = target: T1, DNA topoisomerase 1 (Homo sapiens) (UniProt P11387); experiment: Inhibition of human DNA topoisomerase 1-mediated relaxation of supercoiled pBR322 plasmid DNA at 5 to 100 uM after 30 mins by agarose gel electrophoresis relative to untreated control
T1 sequence (whole entry): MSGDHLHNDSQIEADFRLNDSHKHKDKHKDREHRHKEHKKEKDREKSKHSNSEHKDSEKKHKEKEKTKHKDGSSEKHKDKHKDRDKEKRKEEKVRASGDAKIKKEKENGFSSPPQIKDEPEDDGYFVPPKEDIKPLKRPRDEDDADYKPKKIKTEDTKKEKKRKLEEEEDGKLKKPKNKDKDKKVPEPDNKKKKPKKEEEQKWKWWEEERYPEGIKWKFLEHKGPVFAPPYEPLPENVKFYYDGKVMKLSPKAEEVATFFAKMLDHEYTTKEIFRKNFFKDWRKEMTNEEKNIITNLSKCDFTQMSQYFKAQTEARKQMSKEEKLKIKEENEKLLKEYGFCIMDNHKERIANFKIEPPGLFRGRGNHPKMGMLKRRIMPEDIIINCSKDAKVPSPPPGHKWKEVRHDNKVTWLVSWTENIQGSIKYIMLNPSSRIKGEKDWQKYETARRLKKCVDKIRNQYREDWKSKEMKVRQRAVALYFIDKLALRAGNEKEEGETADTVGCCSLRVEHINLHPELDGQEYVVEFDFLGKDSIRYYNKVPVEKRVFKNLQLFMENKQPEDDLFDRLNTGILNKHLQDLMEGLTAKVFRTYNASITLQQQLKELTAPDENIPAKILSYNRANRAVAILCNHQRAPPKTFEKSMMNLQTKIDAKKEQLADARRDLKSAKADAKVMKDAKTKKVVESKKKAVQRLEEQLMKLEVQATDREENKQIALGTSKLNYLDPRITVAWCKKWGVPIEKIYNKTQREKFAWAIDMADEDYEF
How it was run: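 Human topoisomerase I (10 units) was incubated with 0.250 µg supercoiled pBR322 and compound (5-100 µM) for 30 min at 37 °C. Buffer: 50 mM Tris-HCl pH 7.5, 50 mM KCl, 0.5 mM DTT, 10 mM MgCl2, 0.1 mM EDTA, 30 µg/mL BSA. Reactions were stopped with 1% SDS and proteinase K (50 µg/mL, 30 min). Samples ran on 0.8% agarose in TAE at 20 V overnight, then were post-stained with ethidium bromide.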

Compound	GI50 (MOLT-4) [nM]	GI50 (HT-29) [nM]	GI50 (SW-620) [nM]	GI50 (SF-268) [nM]	GI50 (SF-539) [nM]	GI50 (SNB-19) [µM]	GI50 (LOX IMVI) [nM]	GI50 (M14) [nM]	GI50 (SK-MEL-5) [µM]	GI50 [1] [µM]	GI50 [2] [nM]	GI50 (SK-OV-3) [nM]	GI50 (786-0) [nM]	GI50 (CAKI-1) [nM]	GI50 [3] [µM]	GI50 (MDA-MB-468) [nM]	GI50 (A-431) [nM]	Ratio (LoVo)	Activity (Jurkat [4]) [%]	Activity (Jurkat [5]) [%]	other results
COc1ccc2c(c1)nnc1c3cccnc3[nH]c21	29	750	380	730	640	7.61	760	1070	5.85	7.49	960	2690	510	110	3.47	67	2350	0.33	33.2	38.2	Activity (Jurkat [6]): Active; Activity (Jurkat [7]): Active; Activity [8]: Active
COc1cc2nnn3c4ncccc4c(N=O)c3c2cc1OC	< 10	790	210	490	1820	3.84	920	1710	12.6	4.54	460	4020	230	48	6.8	160	1410	1.11	21	54.3	Activity (Jurkat [6]): Active; Activity (Jurkat [7]): Active; Activity [8]: Active
COc1cc2nnc3c4cccnc4[nH]c3c2cc1OC	18	1340	440	540	1730	2.77	1410	1790	7.33	3.32	1150	2290	320	180	3.7	230					
COc1ccc2c(c1)nnn1c3ncccc3c(N=O)c21	9.4	620	270	470	470	6.28	800	1570	5.01	8.21	1110	1680	330	89	1.17	32	930	0.51	28.1	44.7	Activity (Jurkat [6]): Active; Activity (Jurkat [7]): Active; Activity [8]: Active
O=Nc1c2cccnc2n2nnc3ccc(Cl)cc3c12	18	910	190	1210	1890	3.18	1030	1190	3.82	3.07	250	2980	840	130	1.05	140					
